IC50 and inhibition data for one compound are collected here from ChEMBL document CHEMBL5661979, “Pharmacological inhibition of BMK1 suppresses tumor growth through promyelocytic leukemia protein” (Cancer Cell, 2010).

Assay [1] addresses Acylglycerol kinase, mitochondrial (Homo sapiens, UniProt Q53H12). As to the kind of experiment: Inhibition of AGK in human HeLa cells lysate pre incubated for 15 mins followed by ATP acyl phosphate probe addition and measured after 10 mins by LC-MS/MS analysis. The assay is classed as subcellular. The method in brief: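 HeLa cell lysates (5 mg/mL total protein) were preincubated with inhibitor at 0, 0.8, 2, 10 or 50 μM for 15 min. ATP or ADP acylphosphate probe was then added (5 μM final) for 10 min, and reactions were stopped with urea. Up to four fragment ions per kinase probe-peptide were quantified by targeted MS. % inhibition was taken relative to untreated lysate. Run in duplicate.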

Assay [2] deals with Mitogen-activated protein kinase kinase kinase 11 (Homo sapiens, UniProt Q16584). As to the kind of experiment: Inhibition of MLK3 in human HeLa cells lysate pre incubated for 15 mins followed by ATP acyl phosphate probe addition and measured after 10 mins by LC-MS/MS analysis. The assay is classed as subcellular.
The target in assay [3] is Calcium/calmodulin-dependent protein kinase kinase 1 (Homo sapiens, UniProt Q8N5S9). Put plainly: Inhibition of CAMKK1 in human HeLa cells lysate pre incubated for 15 mins followed by ADP acyl phosphate probe addition and measured after 10 mins by LC-MS/MS analysis. It is filed as subcellular. The method in brief: (§1)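 KiNativ profiling in HeLa lysate (5 mg/mL total protein). Lysate incubated 15 min with inhibitor at 50, 10, 2, 0.8 or 0 μM. ATP or ADP acylphosphate probe then added (5 μM final) and reacted 10 min. Reaction stopped with urea and analysed by targeted MS, using up to four fragment ions per kinase peptide-probe conjugate. % inhibition taken against untreated lysate. Run in duplicate.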
Calcium/calmodulin-dependent protein kinase kinase 1, sequence (Q8N5S9 whole entry, the tested form may be a part): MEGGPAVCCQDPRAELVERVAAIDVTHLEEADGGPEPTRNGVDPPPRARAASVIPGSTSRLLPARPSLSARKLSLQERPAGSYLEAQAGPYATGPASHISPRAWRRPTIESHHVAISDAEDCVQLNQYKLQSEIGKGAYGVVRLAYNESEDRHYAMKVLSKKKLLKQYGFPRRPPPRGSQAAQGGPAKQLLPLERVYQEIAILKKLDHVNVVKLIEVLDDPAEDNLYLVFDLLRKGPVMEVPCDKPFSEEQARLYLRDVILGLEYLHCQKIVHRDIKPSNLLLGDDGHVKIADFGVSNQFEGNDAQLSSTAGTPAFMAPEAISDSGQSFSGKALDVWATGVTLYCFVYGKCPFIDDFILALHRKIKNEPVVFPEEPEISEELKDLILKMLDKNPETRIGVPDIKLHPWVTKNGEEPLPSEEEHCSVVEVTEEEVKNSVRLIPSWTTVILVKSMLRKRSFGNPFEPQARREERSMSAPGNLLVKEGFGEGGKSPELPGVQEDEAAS

Assay [4] deals with Dual specificity mitogen-activated protein kinase kinase 6 (Homo sapiens, UniProt P52564). Put plainly: Inhibition of MAP2K6 in human HeLa cells lysate pre incubated for 15 mins followed by ADP acyl phosphate probe addition and measured after 10 mins by LC-MS/MS analysis. The assay is classed as subcellular.
The target of assay [5] is T1, EKC/KEOPS complex subunit TP53RK (Homo sapiens) (UniProt Q96S44).
T1 sequence (whole entry): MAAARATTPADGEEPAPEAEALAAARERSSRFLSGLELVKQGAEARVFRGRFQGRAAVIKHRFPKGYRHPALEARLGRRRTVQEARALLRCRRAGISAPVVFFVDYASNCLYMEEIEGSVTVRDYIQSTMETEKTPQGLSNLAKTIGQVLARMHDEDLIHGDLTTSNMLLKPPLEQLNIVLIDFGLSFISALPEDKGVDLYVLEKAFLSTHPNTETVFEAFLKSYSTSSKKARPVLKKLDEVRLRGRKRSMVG
Put plainly: Inhibition of PRPK in human HeLa cells lysate at 10 uM pre incubated for 15 mins followed by ADP acyl phosphate probe addition and measured after 10 mins by LC-MS/MS analysis relative to control. The assay is classed as subcellular. To be noted: time 25.0 min.

Assay [6] is described as follows: Inhibition of HGK/MINK/TNIK in human HeLa cells lysate at 10 uM pre incubated for 15 mins followed by ADP acyl phosphate probe addition and measured after 10 mins by LC-MS/MS analysis relative to control. The following applies: 25 min, condition cancer.
A short description of assay [7]: Inhibition of CDK5/PRKX/PRKY in human HeLa cells lysate at 2 uM pre incubated for 15 mins followed by ADP acyl phosphate probe addition and measured after 10 mins by LC-MS/MS analysis relative to control. To be noted: 25 min, condition cancer. A digest of the protocol: as §1
A further assay deals with Wee1-like protein kinase (Homo sapiens, UniProt P30291). As to the kind of experiment: Inhibition of Wee1 in human HeLa cells lysate at 50 uM pre incubated for 15 mins followed by ATP acyl phosphate probe addition and measured after 10 mins by LC-MS/MS analysis relative to control. The assay is classed as subcellular. To be noted: time 25.0 min.
Wee1-like protein kinase, sequence (P30291 whole entry, looked up): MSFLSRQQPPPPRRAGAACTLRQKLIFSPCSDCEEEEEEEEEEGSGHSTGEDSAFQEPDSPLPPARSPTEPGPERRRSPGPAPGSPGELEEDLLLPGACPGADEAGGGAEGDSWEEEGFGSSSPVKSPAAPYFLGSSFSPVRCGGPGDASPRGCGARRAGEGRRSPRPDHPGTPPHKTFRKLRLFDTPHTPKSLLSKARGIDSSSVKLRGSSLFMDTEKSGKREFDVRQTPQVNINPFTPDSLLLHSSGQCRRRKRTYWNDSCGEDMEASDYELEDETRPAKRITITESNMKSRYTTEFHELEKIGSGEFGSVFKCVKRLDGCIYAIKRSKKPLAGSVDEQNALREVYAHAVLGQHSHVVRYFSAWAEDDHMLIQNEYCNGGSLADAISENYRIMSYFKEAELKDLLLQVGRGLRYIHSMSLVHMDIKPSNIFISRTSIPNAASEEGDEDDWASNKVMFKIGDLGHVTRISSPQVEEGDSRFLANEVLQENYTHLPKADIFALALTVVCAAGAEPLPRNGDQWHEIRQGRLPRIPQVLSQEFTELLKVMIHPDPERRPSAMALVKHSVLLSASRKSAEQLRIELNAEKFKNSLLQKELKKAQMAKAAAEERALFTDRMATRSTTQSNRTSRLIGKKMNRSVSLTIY
Assay [8] addresses Mitogen-activated protein kinase 14 (Homo sapiens, UniProt Q16539). Put plainly: Inhibition of P38alpha interaction site in human HeLa cells lysate at 50 uM pre incubated for 15 mins followed by ATP acyl phosphate probe addition and measured after 10 mins by LC-MS/MS analysis relative to control. The assay is classed as subcellular. The following applies: time 25.0 min.
A short description of assay [9]: Inhibition of MAP3K2/3 in human HeLa cells lysate at 50 uM pre incubated for 15 mins followed by ATP acyl phosphate probe addition and measured after 10 mins by LC-MS/MS analysis relative to control. The following applies: 25 min, condition cancer.
Assay [10] in a line: Inhibition of NEK6/7 in human HeLa cells lysate at 50 uM pre incubated for 15 mins followed by ATP acyl phosphate probe addition and measured after 10 mins by LC-MS/MS analysis relative to control. The following applies: 25 min, condition cancer.
The target in assay [11] is Serine/threonine-protein kinase WNK1 (Homo sapiens, UniProt Q9H4A3). As to the kind of experiment: Inhibition of Wnk1 in human HeLa cells lysate at 10 uM pre incubated for 15 mins followed by ATP acyl phosphate probe addition and measured after 10 mins by LC-MS/MS analysis relative to control. It is filed as subcellular. To be noted: time 25.0 min.
Serine/threonine-protein kinase WNK1, sequence (Q9H4A3 whole entry, looked up): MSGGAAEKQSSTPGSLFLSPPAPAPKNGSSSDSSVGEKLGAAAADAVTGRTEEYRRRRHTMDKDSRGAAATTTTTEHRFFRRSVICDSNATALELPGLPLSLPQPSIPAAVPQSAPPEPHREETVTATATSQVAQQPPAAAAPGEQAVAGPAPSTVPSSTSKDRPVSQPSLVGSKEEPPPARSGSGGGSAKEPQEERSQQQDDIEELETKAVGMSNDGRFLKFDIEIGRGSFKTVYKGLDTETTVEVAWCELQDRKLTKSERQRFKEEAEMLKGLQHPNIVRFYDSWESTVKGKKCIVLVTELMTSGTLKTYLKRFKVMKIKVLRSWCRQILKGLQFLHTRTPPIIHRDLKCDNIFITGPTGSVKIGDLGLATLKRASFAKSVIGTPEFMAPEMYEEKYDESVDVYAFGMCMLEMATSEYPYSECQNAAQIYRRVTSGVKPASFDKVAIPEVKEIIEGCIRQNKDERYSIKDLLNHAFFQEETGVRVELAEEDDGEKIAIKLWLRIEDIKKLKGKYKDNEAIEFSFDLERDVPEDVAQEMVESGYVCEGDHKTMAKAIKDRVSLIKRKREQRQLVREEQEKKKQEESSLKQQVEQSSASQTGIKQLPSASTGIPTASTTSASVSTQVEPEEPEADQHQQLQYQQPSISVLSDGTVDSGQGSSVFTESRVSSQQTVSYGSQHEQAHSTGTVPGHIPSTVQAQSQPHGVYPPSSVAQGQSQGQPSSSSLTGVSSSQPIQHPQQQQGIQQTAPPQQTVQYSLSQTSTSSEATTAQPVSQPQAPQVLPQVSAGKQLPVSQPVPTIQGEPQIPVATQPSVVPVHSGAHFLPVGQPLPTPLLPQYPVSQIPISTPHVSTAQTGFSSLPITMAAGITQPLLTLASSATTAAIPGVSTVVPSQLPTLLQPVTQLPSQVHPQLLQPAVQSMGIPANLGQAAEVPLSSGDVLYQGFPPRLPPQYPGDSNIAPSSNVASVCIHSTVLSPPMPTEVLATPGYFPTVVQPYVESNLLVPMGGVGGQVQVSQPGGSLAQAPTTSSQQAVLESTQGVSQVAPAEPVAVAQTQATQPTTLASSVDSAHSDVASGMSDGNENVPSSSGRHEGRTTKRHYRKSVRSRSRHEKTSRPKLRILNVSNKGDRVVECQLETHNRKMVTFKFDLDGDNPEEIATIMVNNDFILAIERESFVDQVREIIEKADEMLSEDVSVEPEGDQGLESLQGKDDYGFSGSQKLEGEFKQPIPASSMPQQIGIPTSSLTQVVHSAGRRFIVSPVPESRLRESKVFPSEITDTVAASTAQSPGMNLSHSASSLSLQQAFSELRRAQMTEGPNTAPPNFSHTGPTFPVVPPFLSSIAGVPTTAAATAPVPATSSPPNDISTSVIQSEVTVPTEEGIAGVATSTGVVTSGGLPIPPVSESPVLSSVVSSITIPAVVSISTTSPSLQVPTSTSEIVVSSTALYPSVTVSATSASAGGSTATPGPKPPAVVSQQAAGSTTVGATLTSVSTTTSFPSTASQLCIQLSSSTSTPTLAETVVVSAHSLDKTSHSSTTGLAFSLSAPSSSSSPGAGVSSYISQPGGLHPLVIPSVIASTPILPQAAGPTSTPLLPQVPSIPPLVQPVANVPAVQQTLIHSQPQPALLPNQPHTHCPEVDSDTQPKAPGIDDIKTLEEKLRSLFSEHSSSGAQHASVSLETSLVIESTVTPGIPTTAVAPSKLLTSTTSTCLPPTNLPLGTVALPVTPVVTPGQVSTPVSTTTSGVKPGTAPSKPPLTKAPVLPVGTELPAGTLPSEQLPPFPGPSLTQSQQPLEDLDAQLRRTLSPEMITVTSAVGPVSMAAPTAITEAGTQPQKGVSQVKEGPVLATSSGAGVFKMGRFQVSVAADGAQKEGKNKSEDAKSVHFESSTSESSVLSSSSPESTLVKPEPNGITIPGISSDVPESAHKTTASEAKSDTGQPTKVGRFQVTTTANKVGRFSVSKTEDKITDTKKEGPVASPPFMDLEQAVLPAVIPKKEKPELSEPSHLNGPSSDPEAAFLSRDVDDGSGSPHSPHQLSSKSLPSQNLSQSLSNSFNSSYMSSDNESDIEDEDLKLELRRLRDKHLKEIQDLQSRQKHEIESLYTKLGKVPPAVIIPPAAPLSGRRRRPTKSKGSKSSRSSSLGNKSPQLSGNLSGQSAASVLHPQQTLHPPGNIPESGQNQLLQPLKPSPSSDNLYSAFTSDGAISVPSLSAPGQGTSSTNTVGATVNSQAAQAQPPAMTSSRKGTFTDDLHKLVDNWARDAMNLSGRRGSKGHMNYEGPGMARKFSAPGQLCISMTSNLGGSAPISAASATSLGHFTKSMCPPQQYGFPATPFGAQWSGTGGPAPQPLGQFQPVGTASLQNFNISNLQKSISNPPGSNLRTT
In assay [12] the target is T2, Mitogen-activated protein kinase kinase kinase 7 (Homo sapiens) (UniProt O43318).
T2 sequence (whole entry): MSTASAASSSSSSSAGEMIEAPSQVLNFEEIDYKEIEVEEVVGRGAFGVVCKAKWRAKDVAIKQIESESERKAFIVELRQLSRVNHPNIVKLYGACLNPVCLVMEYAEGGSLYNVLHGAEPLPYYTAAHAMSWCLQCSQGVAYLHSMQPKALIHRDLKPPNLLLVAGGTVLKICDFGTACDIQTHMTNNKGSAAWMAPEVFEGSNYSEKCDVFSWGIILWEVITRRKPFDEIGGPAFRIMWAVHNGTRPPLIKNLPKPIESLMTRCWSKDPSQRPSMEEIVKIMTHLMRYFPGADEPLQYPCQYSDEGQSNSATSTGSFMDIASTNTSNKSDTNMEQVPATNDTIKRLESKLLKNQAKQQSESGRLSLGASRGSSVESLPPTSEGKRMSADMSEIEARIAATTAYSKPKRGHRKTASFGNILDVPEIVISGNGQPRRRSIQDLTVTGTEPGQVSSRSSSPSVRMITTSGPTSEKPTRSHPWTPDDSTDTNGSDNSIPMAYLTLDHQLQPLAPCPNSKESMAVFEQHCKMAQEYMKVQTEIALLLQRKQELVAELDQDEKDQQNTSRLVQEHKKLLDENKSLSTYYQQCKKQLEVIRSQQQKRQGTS
Put plainly: Inhibition of TAK1 in human HeLa cells lysate at 2 uM pre incubated for 15 mins followed by ATP acyl phosphate probe addition and measured after 10 mins by LC-MS/MS analysis relative to control. It is filed as subcellular. To be noted: time 25.0 min.

For assay [13], the target named is Tyrosine-protein kinase CSK (Homo sapiens, UniProt P41240). Put plainly: Inhibition of CSK in human HeLa cells lysate at 2 uM pre incubated for 15 mins followed by ATP acyl phosphate probe addition and measured after 10 mins by LC-MS/MS analysis relative to control. The following applies: time 25.0 min. The assay is classed as subcellular.
Tyrosine-protein kinase CSK, sequence (P41240 2-450 limits assumed): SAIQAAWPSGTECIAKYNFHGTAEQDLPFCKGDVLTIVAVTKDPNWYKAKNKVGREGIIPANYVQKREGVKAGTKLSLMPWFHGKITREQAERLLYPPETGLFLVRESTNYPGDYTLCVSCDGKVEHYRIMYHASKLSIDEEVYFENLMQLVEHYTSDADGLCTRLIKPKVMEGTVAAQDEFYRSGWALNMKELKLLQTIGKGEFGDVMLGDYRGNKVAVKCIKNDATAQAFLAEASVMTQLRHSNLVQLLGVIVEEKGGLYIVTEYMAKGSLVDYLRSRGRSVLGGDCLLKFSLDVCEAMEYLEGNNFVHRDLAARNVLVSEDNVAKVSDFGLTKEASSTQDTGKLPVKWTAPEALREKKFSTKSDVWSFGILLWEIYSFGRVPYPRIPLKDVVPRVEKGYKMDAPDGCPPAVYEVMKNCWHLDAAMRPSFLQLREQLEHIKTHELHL
For assay [14], the target named is Mitogen-activated protein kinase 7 (Mus musculus) (UniProt Q9WVS8). As to the kind of experiment: Inhibition of BMK1 in mouse MEF cells transfected with PML2D S403D/T409D mutant assessed as increase in p21 protein expression at 5 uM incubated for 16 hrs by Western blot analysis. The assay is classed as cell-based. A digest of the protocol: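 Pml−/− MEFs infected with Ad-EV, Ad-PML or Ad-PML2D. Three days later treated ±5 μM inhibitor for 16 h. p21 western blot quantified by densitometry and normalized to GAPDH, relative to untreated Ad-EV-infected Pml−/− cells set as 1. n = 3, ±SEM.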
Mitogen-activated protein kinase 7 (Mus musculus), sequence (Q9WVS8 whole entry): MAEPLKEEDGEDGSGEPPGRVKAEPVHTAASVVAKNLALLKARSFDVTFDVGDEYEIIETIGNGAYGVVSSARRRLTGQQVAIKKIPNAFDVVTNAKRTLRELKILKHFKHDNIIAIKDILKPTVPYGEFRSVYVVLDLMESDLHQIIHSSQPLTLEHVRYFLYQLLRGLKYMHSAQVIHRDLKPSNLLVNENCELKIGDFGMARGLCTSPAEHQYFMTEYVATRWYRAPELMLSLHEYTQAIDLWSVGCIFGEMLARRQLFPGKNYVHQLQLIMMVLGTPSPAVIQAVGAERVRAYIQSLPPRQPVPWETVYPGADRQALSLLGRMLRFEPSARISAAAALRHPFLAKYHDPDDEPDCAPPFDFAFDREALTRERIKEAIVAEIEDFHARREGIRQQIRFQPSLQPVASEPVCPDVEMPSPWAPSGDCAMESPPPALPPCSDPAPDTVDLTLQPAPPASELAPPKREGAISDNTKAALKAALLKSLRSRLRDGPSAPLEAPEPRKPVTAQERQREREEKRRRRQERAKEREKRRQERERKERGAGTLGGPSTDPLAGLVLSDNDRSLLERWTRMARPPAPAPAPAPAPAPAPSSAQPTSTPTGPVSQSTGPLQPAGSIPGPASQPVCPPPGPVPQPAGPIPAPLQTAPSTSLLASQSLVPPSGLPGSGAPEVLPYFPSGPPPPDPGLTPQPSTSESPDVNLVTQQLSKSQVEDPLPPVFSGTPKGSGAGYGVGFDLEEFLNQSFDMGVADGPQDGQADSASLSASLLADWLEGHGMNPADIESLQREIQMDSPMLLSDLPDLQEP

pIC50: −log10 of the molar value. Calls of active or inactive are those of the source. No cut-off for these calls is given here.

As a reminder, the pIC50 is the IC50 on a negative log10 scale, so that one unit is a factor of ten. The term inhibition denotes the relative decrease from the control value, in per cent. With `CCOc1cc(N2CCC(O)CC2)ccc1Nc1ncc2c(n1)N(C)c1ccccc1C(=O)N2C`, the pIC50 in assay [1], in assay [2], in assay [3] and in assay [4] was less than 4.30 in each case. The inhibition in [5] was 13.5%; at Wee1-like protein kinase it was 4.1%; in assay [8] it was -2.5%; in assay [11], 6.9%; in assay [12], -4.8%; in assay [13], -4.4%. Further, the inhibition at 10 µM in assay [6] was -25.3%. The inhibition at 2 µM in [7] stood at 9.4%. For the same compound, the inhibition at 50 µM in [9] was -8.7%; in [10], -11.1%. Besides, in assay [14], the inhibition entry is “inactive”.
